Consider 1 molecule from paper PMC4363136 (Biochemical pharmacology, 2014).

The nature of series [1]: Pharmacokinetics after intravenous administration. The class given is in vivo, CD-1 mice. The note with it: male, CD-1, mouse, plasma, iv, 5 mg/kg. Put shortly:
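Male CD-1 mice, fasted 3 h, received a single IV dose of test compound at 5 mg/kg in water. Blood was sampled sparsely from the retro-orbital plexus at 5 min–24 h into K2EDTA. Plasma was protein-precipitated with acetonitrile and 7-hydroxynoscapine internal standard, then quantified by positive-mode MRM LC-MS/MS (calibration 1 ng/mL–1 µg/mL). Non-compartmental analysis: linear-trapezoid AUC, CL and Vss from IV data, C0 back-extrapolated.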

The next series deals with MAPs-rich tubulin. Briefly: Light scattering assay of MAPs-rich tubulin polymerization. In kind it is biochemical, goat. The note with it: 50 µM compound, 1 mg/ml MAPs-rich tubulin, 37°C, 400 nm.
A short description of series [2]: Pharmacokinetics after oral administration. In kind it is in vivo, CD-1 mice. Conditions: plasma, 50 mg/kg. The essentials:
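Male CD-1 mice (3 per group), fasted 3 h, were dosed once by oral gavage at 50 mg/kg in water. Plasma was collected by sparse retro-orbital sampling at 5 min–24 h. Samples were acetonitrile-precipitated with internal standard and assayed by LC-MS/MS (1 ng/mL–1 µg/mL). Non-compartmental analysis: linear-trapezoid AUClast, Cmax taken as observed. F is dose-normalized oral AUClast over IV (5 mg/kg) AUClast.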

The test system of a further series is HeLa cells. The series is described as follows: MTT cell proliferation assay, HeLa. The class given is cell-based. Conditions: Homo sapiens, 48 h. The essentials: (§1)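 Cell lines were grown in medium with 10% FBS and 1% penicillin/streptomycin: PC-3 in RPMI; HeLa, MIA PaCa-2 and T24 in DMEM. Cells were seeded at 5×10^3 per well, attached overnight, then given test compound (0–500 µM, from PBS solution, diluted in medium) for 48 h. MTT was added for 4 h and formazan dissolved in DMSO. A570 was read. IC50 is the concentration giving 50% inhibition of proliferation.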

The test system of a further series is T24 bladder cancer cells. The series is described as follows: MTT cell proliferation assay, T24. In kind it is cell-based. The note with it: 48 h. The essentials:
as §1
A general note: Formazan colour is commonly taken as a measure of viable cells.

Another series relates to MIA PaCa-2 cells. The series is described as follows: MTT cell proliferation assay, MIA PaCa-2. The class given is cell-based. The note with it: Homo sapiens, MIA PaCa-2, 48 h. Put shortly:
as §1

The test system of series [3] is pure tubulin. The series is described as follows: Light scattering assay of pure tubulin polymerization. In kind it is biochemical, goat. The note with it: 10 µM tubulin, 1M monosodium glutamate.
The subject of series [4] is PC-3 cells. Briefly: Immunofluorescence confocal microscopy of spindle morphology. In kind it is cell-based, human. The note with it: 12h and 24h. Put shortly: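 PC-3 cells were grown on glass coverslips and exposed to test compound for 12 h or 24 h. Cells were fixed in −20 °C methanol for 10 min, then blocked in 2% BSA/PBS at 37 °C for 1 h. They were stained with anti-α- and anti-γ-tubulin (1:1000, 45 min, 37 °C) and Alexa Fluor 488/555 secondaries (1:1000, 45 min, 37 °C). DNA was stained with DAPI. Slides were mounted in antifade and imaged by confocal microscopy.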

The subject of the next series is MAPs rich tubulin. Briefly: GTPase activity assay. In kind it is biochemical, goat. Conditions: different concentrations of compound, 10 min.
Series [5] relates to PC-3 cells. The series is described as follows: MTT cell proliferation assay, PC-3. In kind it is cell-based, human. Conditions: Homo sapiens, PC-3, 48 h. The essentials:
as §1

The subject of series [6] is pure tubulin. The series is described as follows: GTPase activity assay. The class given is biochemical, goat. Conditions: 50 µM compound, compared to control.

Molecules are shown by their SMILES.

As usually defined, the AUC(0-t) is the area under the concentration-time curve up to a stated or last time point. High values mean more exposure, low ones less exposure. For orientation: Vd means the apparent volume that relates the amount in the body to the concentration in plasma or blood. Read a low Vd as confinement near the circulation. As a reminder, the clearance is a measure of how efficiently the substance is removed, as volume per time. Low values mean inefficient removal, high ones efficient removal. As usually defined, the half-life is the time needed for the level to fall by half in the phase considered. Usually Tmax stands for the time at which the peak concentration occurs. The term bioavailability denotes dose-corrected exposure relative to a reference, in per cent. A word on the Cmax: it is the peak of the concentration-time curve. In general, IC50 refers to the point on the concentration scale where inhibition reaches its midpoint. As to `COc1ccc2c(c1OCCCCS(=O)(=O)O)C(=O)O[C@@H]2[C@H]1c2c(cc3c(c2OC)OCO3)CCN1C` [Compound 6b, 4-(((S)-5-methoxy-1-((R)-4-methoxy-6-methyl-5,6,7,8-tetrahydro-[1,3]dioxolo[4,5-g]isoquinolin-5-yl)-3-oxo-1,3-dihydroisobenzofuran-4-yl)oxy)butane-1-sulfonic acid], in series [1], the AUC(0-t) is 198 ng·h/mL, the C0 worked out at 502 ng/mL, the volume of distribution (Vd) was 9.53 L/kg and the clearance amounted to 369 mL/min/kg. In addition, the half-life in series [1] is 37.8 min. Moreover, the “Percent decrease in light scattering of MAP-tubulin” value in the series with MAPs-rich tubulin turned out to be 74 ± 13%. Moreover, in [2] (male, CD-1, mouse, po), the AUC(0-t) turned out to be 611 ng·h/mL, the Tmax was determined as 4.8 min and the bioavailability was 27%. In [2] (oral gavage 50 mg/kg, CD-1 mice), this molecule came in with a Cmax of 2970 ± 60 ng/mL. In the series on HeLa cells, the IC50 is 66 µM. Further, the IC50 in the series on T24 bladder cancer cells turned out to be 3.3 µM. The IC50 with MIA PaCa-2 cells amounted to 30 µM. For the same molecule, the “% Decrease in light scattering of pure tubulin” value (shortened to “% Decrease in light scattering”) with pure tubulin [3] (10 µM compound) came to 14±6%. Also, the “% Decrease in light scattering” value in the series on pure tubulin [3] (25 µM compound) stood at 25±7.6%. Further, in the series on pure tubulin [3] (50 µM compound), the “% Decrease in light scattering” value was determined as 35±7.2%. The “spindle / mitotic phenotype” value with PC-3 cells [4] is given as “induced a multipolar phenotype”. Further, the “change in GTPase activity of MAPs-rich tubulin” value in the series on MAPs rich tubulin is reported as “increased significantly”. This molecule displayed an IC50 in the series with PC-3 cells [5] of 19 µM. Moreover, in the series on pure tubulin [6], the “change in GTPase activity of pure tubulin” value is “did not change significantly”.
